The structures appear in SMILES notation.

Results on nine molecules are retold here after ChEMBL document CHEMBL3861996, “Arylsulfonamide derivatives of (aryloxy)ethyl pyrrolidines and piperidines as α1-adrenergic receptor antagonist with uro-selective activity” (Bioorg Med Chem, 2016).

The nature of data set [1]: Selectivity ratio of EC50 for human alpha1B adrenergic receptor expressed in CHOK1 cells co-expressing aequorin assessed as inhibition of agonist induced calcium mobilization to EC50 for alpha1A adrenergic receptor (unknown origin) assessed as inhibition of agonist induced effect. In kind it is cell-based. To be noted: cho-k1. For orientation: A change in cytosolic calcium serves as a functional read-out for many receptors and channels.

The target of data set [2] is T1, Alpha-1B adrenergic receptor (Homo sapiens, UniProt P35368).
T1 sequence (P35368 whole entry): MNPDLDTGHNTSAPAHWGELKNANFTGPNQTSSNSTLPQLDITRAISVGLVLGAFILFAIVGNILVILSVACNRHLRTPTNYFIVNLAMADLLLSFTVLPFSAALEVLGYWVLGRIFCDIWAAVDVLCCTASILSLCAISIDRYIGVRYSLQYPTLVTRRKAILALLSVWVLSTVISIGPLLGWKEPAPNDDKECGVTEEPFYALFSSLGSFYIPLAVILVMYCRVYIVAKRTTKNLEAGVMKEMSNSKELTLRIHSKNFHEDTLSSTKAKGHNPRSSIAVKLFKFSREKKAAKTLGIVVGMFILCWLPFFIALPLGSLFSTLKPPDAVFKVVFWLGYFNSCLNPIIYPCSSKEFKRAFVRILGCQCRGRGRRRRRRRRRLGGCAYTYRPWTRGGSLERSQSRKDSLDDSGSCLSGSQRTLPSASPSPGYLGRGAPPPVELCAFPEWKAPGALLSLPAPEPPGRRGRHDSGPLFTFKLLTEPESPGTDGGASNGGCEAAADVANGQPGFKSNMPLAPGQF
The experiment in a line: Intrinsic activity at human alpha1B adrenergic receptor expressed in CHOK1 cells co-expressing aequorin assessed as inhibition of agonist induced calcium mobilization preincubated for 15 mins followed by agonist addition measured for 20 secs in presence of coelenterazine H by luminescence assay. In kind it is cell-based, CHO-K1. An outline of the steps:
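Frozen ready-to-use cells stably expressing α1B receptor and aequorin, resuspended in assay buffer with 5 µM coelenterazine h and rotated overnight at rt in the dark. Diluted to 5000 cells/20 µL. Agonist mode: cells injected onto ligands, light recorded 20 s. Antagonist mode: 15 min with compound at room temperature, then agonist at 3× EC80 final, light recorded 20 s. Mean EC50 from three experiments.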

Data set [3] has as its target T2, Alpha-1A adrenergic receptor (Homo sapiens, UniProt P35348).
T2 sequence (P35348 whole entry): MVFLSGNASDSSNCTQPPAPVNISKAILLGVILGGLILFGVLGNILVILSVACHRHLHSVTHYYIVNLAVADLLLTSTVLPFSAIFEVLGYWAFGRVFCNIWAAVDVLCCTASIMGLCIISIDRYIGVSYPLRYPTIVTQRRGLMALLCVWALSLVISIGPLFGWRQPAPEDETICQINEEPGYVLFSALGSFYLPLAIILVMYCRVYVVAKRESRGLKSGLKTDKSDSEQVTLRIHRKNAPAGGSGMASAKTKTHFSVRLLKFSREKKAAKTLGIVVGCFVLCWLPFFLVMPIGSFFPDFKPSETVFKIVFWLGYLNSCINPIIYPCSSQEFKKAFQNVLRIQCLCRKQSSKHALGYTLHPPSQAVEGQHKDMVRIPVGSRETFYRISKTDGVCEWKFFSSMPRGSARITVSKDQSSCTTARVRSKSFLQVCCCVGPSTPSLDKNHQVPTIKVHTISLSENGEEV
Kind of data set: Intrinsic activity at alpha1A adrenergic receptor (unknown origin) assessed as inhibition of agonist induced effect preincubated for 30 mins followed by agonist addition measured after 5 hrs in presence of CCF4-AM by cell based beta lactamase reporter gene assay. An outline of the steps:
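Antagonist mode: 8 compound concentrations (10^-4–10^-11 M), then after 30 min standard agonist at EC80. Incubated 5 h at 37 °C/5% CO2, then loaded with CCF4-AM FRET substrate for 2 h at room temperature. Fluorescence read-out. Mean EC50 from three experiments.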

For `COc1ccccc1OCCN1CCC(CNS(=O)(=O)c2cc(Cl)ccc2F)CC1`, the “Ratio EC50” value in data set [1] is 0.08. In addition, the EC50 in data set [2] was 12.7 nM; in data set [3], 148 nM.
For the molecule `CC(C)Oc1ccccc1OCCN1CCC(CNS(=O)(=O)c2cccc3cccnc23)CC1`, the “Ratio EC50” value in data set [1] is recorded as 3.07. In addition, the half-maximal effective concentration (EC50) stood at 105 nM in data set [2] and 34.1 nM in data set [3].
The like results for `COc1ccccc1OCCN1CCC(CNS(=O)(=O)c2cccc(Cl)c2)CC1` were, in that order, 0.13, 15.5 nM and 121 nM.
The like results for `COc1ccccc1OCCN1CCC(CNS(=O)(=O)c2cccc(Cl)c2F)CC1` were, in that order, 0.17, 14.1 nM and 84.2 nM.
As for `COc1ccccc1OCCN1CCC(CNS(=O)(=O)c2cncc3ccccc23)CC1`, the “Ratio EC50” value in data set [1] turned out to be 3.68. Further, the EC50 came out at 515 nM in data set [2] and 140 nM in data set [3].
The like results for `COc1ccc(S(=O)(=O)NCC2CCN(CCOc3ccccc3OC)CC2)cc1OC` were, in that order, 3.73, 599 nM and 161 nM.
As to `COc1ccccc1OCCN1CCC(NS(=O)(=O)c2cncc3ccccc23)CC1`, in data set [1], the “Ratio EC50” value was found to be 6.1. In addition, the concentration giving a half-maximal response (EC50) in data set [2] was 608 nM; in data set [3], 99.7 nM.
The like results for `COc1ccc(S(=O)(=O)NC2CCN(CCOc3ccccc3OC)CC2)cc1OC` were, in that order, 2.4, 461 nM and 192 nM.
On to `CC(C)Oc1ccccc1OCCN1CCC(CNS(=O)(=O)c2cccc(Cl)c2F)CC1`, for which the “Ratio EC50” value in data set [1] is given as 3.8. Besides, the concentration for a half-maximal effect (EC50) was 42.1 nM in data set [2] and 11.1 nM in data set [3].

Usually EC50 stands for the concentration giving half of the maximal effect.
